The subject of assay [1] is Toxoplasma gondii. As to the kind of experiment: Inhibition of Toxoplasma gondii 2F1 invasion in HFF cells assessed as beta-galactosidase activity at 10 uM. In kind it is functional, organism-based. Put shortly: (§1)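 2F1 tachyzoites in invasion medium (DMEM, 1% FBS, 10 mM HEPES) at 4 × 10^6/ml, preincubated 15 min at room temperature with inhibitor (10 or 50 μM) or DMSO, then loaded onto HFF monolayers for 30 min at 37°C, 5% CO2. Washed six times with cold PBS containing Ca/Mg, lysed, and β-gal measured with CPRG (45 min, 37°C) at A550. Two independent experiments in duplicate.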

The test system of assay [2] is Toxoplasma gondii. As to the kind of experiment: Reduction of AMA1 secretion in Toxoplasma gondii 2F1 at 50 uM. In kind it is functional, organism-based. Put shortly:
(§2)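 2F1 parasites in DGH medium (DMEM, 2 mM glutamine, 10 mM HEPES), ~3–6 × 10^7 per reaction, pretreated 15 min at room temperature with 50 μM inhibitor or DMSO. Induced secretion used 2 min at 37°C with 1% ethanol; basal secretion used 20 min at 37°C without ethanol. Supernatant (ESA) immunoblotted for MIC2, AMA1, MIC5, MIC10 and GRA1; chemiluminescence quantified by CCD.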

Assay [3] relates to Toxoplasma gondii. As to the kind of experiment: Inhibition of Toxoplasma gondii 2F1 invasion in HFF cells by red/green invasion assay. Type of assay: functional, organism-based. As to conditions: 2F1, HFF. Put shortly:
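Red/green assay: 2F1 parasites (5 × 10^7/ml in invasion medium) preincubated 15 min at room temperature with inhibitor (0.1 to 100 μM) or DMSO, then put on HFF for 15 min at 37°C. After fixation, attached parasites were stained with rabbit anti-SAG1 before permeabilization and invaded ones with MAb 9E11 after 0.1% Triton; DAPI marked nuclei. Associated parasites per host nucleus normalized to solvent control; three experiments, eight fields/well.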

The test system of assay [4] is Toxoplasma gondii. As to the kind of experiment: Effect on gliding motility in Toxoplasma gondii RH at 50 uM. In kind it is functional, organism-based. Put shortly: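 RH tachyzoites in HHE medium (HBSS, 10 mM HEPES, 1 mM EGTA), pretreated 15 min at room temperature with 50 μM inhibitor or DMSO, then allowed to glide 15 min at 37°C on slides coated with 50% FBS or poly-L-lysine. Fixed, and SAG1-containing trails stained with MAb 9E11 and visualized by epifluorescence at ×600.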

For assay [5], the system named is Toxoplasma gondii. As to the kind of experiment: Reduction of MIC10 secretion in Toxoplasma gondii 2F1 at 50 uM. Type of assay: functional, organism-based. In outline: as §2
Assay [6] relates to Toxoplasma gondii. As to the kind of experiment: Reduction of MIC5 secretion in Toxoplasma gondii 2F1 at 50 uM. In kind it is functional, organism-based. Put shortly:
as §2

Assay [7] concerns Toxoplasma gondii. As to the kind of experiment: Inhibition of microneme protein secretion in Toxoplasma gondii 2F1.
For assay [8], the system named is Toxoplasma gondii. As to the kind of experiment: Inhibition of Toxoplasma gondii 2F1 invasion in HFF cells assessed as beta-galactosidase activity at 50 uM relative to control. In kind it is functional. As to conditions: 2F1, HFF. Put shortly:
as §1

Active and inactive are the calls of the source. The calls are words filed in the database; no cut-off is given here.

For the compound `Cc1cccc(C)c1C(=O)OCC(=O)[C@@H](N)CC(N)=O`, the result with Toxoplasma gondii [1] was inactive.
In the case of `Cc1cccc(C)c1C(=O)OCC(=O)[C@@H](N)CC(C)C`, the outcome in the assay on Toxoplasma gondii [1] was inactive.
On to `CC(=O)N[C@@H](Cc1ccc(O)cc1)C(=O)N[C@@H](CCCCN)C(=O)N[C@@H](CC(C)C)C(=O)N[C@H](/C=C/S(=O)(=O)c1ccccc1)CC(N)=O`, for which, in the assay on Toxoplasma gondii [1], the result was inactive.
Still for that read-out and setting: then `CC(=O)N[C@@H](Cc1ccc(O)cc1)C(=O)N[C@@H](CCCNC(=N)N)C(=O)N[C@@H](CC(C)C)C(=O)N[C@H](/C=C/S(=O)(=O)c1ccccc1)CC(N)=O`, with “inactive”.
Same read-out and setting: then `CC(C)C[C@H](NC(=O)[C@H]1O[C@@H]1C(=O)O)C(=O)NCCCCN=C(N)N`, with “inactive”; and `Cc1cccc(C)c1C(=O)OCC(=O)[C@@H](N)CCCNC(=N)N`, with “inactive”.
On the same count and under the same terms, then `CC(=O)N[C@@H](Cc1ccc(O)cc1)C(=O)N[C@@H](CCCCN)C(=O)N[C@@H](CCCCN)C(=O)N[C@H](/C=C/S(=O)(=O)c1ccccc1)CC(N)=O`, with “inactive”; and `CC(C)C[C@@H](/C=C/S(C)(=O)=O)NC(=O)[C@H](CC(C)C)NC(=O)[C@H](CC(C)C)NC(=O)[C@@H](N)Cc1ccc(O)cc1`, with “inactive”; and `CC(=O)N1CCC[C@H]1C(=O)N[C@@H](CCCCN)C(=O)N[C@@H](CCCCN)C(=O)N[C@H](/C=C/S(=O)(=O)c1ccccc1)CC(N)=O`, with “inactive”.
With `CCOC(=O)C1OC1C(=O)N[C@@H](CC(C)C)C(=O)NCCc1ccc(O)cc1` (stereo partly drawn), in the assay on Toxoplasma gondii [1], the outcome was inactive.
With `Cc1cccc(C)c1C(=O)OCC(=O)CN`, the outcome with Toxoplasma gondii [1] was inactive.
Same read-out and setting: then `CCOC(=O)[C@H]1O[C@@H]1C(=O)N[C@@H](CC(C)C)C(=O)NCCC(C)C`, with “inactive”; and `CN1CCN(C(=O)N[C@@H](Cc2ccccc2)C(=O)N[C@H](/C=C/S(=O)(=O)c2ccccc2)CCc2ccccc2)CC1`, with “inactive”.
`CC(C)C[C@H](/C=C/S(=O)(=O)c1ccccc1)NC(=O)[C@@H](CC(C)C)NC(=O)[C@@H](CC(C)C)NC(=O)OCc1ccccc1`: the result in the assay with Toxoplasma gondii [2], in the assay with Toxoplasma gondii [4], in the assay on Toxoplasma gondii [5] and with Toxoplasma gondii [6] was Active. The IC50 came to 12.5 µM with Toxoplasma gondii [3] and 50 µM with Toxoplasma gondii [7]. Moreover, in the assay on Toxoplasma gondii [1], the outcome was inactive. The inhibition at 50 µM in the assay with Toxoplasma gondii [8] was found to be 50%.
On to `CC(=O)N1CCC[C@H]1C(=O)N[C@@H](CCCCN)C(=O)N[C@@H](CCCNC(=N)N)C(=O)N[C@H](/C=C/S(=O)(=O)c1ccccc1)CC(N)=O`, for which the outcome in the assay with Toxoplasma gondii [1] was inactive.
In the case of `CCC(C)[C@H](NC(=O)C1OC1C(=O)NCC(C)C)C(=O)N1CCC[C@@H]1C(=O)O` (stereo partly drawn), the result with Toxoplasma gondii [1] was inactive.
`O=c1oc(Cl)c(Cl)c2ccccc12`: inhibition in the assay on Toxoplasma gondii [3] was half-maximal at 12.5 µM (IC50). For the same compound, the outcome with Toxoplasma gondii [1] was inactive.
Turning to `CC(=O)N[C@@H](Cc1ccc(O)cc1)C(=O)N[C@@H](CCCCN)C(=O)N[C@@H](CCCNC(=N)N)C(=O)N[C@H](/C=C/S(=O)(=O)c1ccccc1)CC(N)=O`, the outcome with Toxoplasma gondii [1] was inactive.
In the case of `CC(=O)N1CCC[C@H]1C(=O)N[C@@H](CCCNC(=N)N)C(=O)N[C@@H](CCCCN)C(=O)N[C@H](/C=C/S(=O)(=O)c1ccccc1)CC(N)=O`, the result in the assay with Toxoplasma gondii [1] was inactive.
Still for that read-out and setting: then `CC(C)C[C@H](/C=C/S(=O)(=O)c1ccccc1)NC(=O)[C@@H](CC(C)C)NC(=O)[C@@H](CC(C)C)NC(=O)Cc1cc(I)c(O)c([N+](=O)[O-])c1`, with “inactive”; and `CC(=O)N[C@@H](Cc1ccc(O)cc1)C(=O)N[C@@H](CCCNC(=N)N)C(=O)N[C@@H](CCCCN)C(=O)N[C@H](/C=C/S(=O)(=O)c1ccccc1)CC(N)=O`, with “inactive”.
Turning to `CC(C)C[C@@H](NC(=O)N1CCOCC1)C(=O)N[C@@H](/C=C/S(=O)(=O)c1ccccc1)CCc1ccccc1`, the outcome in the assay on Toxoplasma gondii [2], in the assay with Toxoplasma gondii [4], in the assay with Toxoplasma gondii [5] and in the assay on Toxoplasma gondii [6] was Active. Besides, the figures for the IC50 in the assay with Toxoplasma gondii [3] and with Toxoplasma gondii [7] were 10 µM and 25 µM, respectively. The inhibition at 50 µM in the assay on Toxoplasma gondii [8] worked out at 70%.
Turning to `CC(=O)N1CCC[C@H]1C(=O)N[C@@H](CCCNC(=N)N)C(=O)N[C@@H](CC(C)C)C(=O)N[C@H](/C=C/S(=O)(=O)c1ccccc1)CC(N)=O`, the result with Toxoplasma gondii [1] was inactive.
Same read-out and setting: then `CC(=O)N1CCC[C@H]1C(=O)N[C@@H](CCCCN)C(=O)N[C@@H](CC(C)C)C(=O)N[C@H](/C=C/S(=O)(=O)c1ccccc1)CC(N)=O`, with “inactive”.

The record behind these values is ChEMBL document CHEMBL1142206, “Cysteine protease inhibitors block Toxoplasma gondii microneme secretion and cell invasion” (Antimicrob Agents Chemother, 2007).
